Experimental data published in ChEMBL document CHEMBL4052828, “Discovery of 4-((7H-Pyrrolo[2,3-d]pyrimidin-4-yl)amino)-N-(4-((4-methylpiperazin-1-yl)methyl)phenyl)-1H-pyrazole-3-carboxamide (FN-1501), an FLT3- and CDK-Kinase Inhibitor with Potentially High Efficiency against Acute Myelocytic Leukemia” (J Med Chem, 2018).

Columns and labels:
CDK2/Cyclin A1 = CDK2/Cyclin A1 (Homo sapiens, UniProt P24941); assay: Inhibition of human CDK2/Cyclin A1 using histone H1 as substrate preincubated for 20 mins followed by [gamma-33P]-ATP addition measure after 120 mins by filter binding method; type: protein-complex assay
How it was run: (§1)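 Compound preincubated with kinase 20 min at room temperature. Filter-binding read-out, curve-fitted IC50; mean ± SD of three independent experiments.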

[1] = target: T1, Receptor-type tyrosine-protein kinase FLT3 (Homo sapiens, UniProt P36888); assay: Inhibition of human FLT3 using EAIYAAPFAKKK as substrate preincubated for 20 mins followed by [gamma-33P]-ATP addition measure after 120 mins by filter binding method; how it was run: as §1
T1 sequence (P36888 whole entry): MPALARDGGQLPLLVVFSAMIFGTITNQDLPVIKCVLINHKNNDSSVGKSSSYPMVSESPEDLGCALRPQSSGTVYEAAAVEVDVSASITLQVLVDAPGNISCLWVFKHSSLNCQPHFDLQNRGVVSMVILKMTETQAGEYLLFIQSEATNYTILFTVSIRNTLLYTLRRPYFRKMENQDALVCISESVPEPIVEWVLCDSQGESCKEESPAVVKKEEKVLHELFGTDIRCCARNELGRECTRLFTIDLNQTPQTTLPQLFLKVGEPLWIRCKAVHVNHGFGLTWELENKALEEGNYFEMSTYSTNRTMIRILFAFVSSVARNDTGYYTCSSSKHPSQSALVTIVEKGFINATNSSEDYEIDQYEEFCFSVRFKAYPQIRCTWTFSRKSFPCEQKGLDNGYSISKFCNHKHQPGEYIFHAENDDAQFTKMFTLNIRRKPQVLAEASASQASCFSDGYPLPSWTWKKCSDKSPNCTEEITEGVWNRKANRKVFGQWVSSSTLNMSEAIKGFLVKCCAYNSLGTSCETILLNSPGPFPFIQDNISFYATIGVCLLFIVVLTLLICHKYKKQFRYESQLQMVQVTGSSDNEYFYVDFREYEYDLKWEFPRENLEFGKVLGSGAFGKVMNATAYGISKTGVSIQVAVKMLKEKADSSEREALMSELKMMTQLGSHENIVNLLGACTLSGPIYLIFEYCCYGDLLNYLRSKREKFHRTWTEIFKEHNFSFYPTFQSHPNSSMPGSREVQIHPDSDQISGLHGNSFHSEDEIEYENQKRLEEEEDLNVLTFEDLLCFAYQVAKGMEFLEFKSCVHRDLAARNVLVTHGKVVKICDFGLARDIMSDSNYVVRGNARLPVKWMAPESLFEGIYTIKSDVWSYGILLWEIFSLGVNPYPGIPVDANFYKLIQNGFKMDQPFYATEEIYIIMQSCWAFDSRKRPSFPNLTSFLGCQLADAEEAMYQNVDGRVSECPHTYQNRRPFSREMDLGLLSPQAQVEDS

MV4-11 [2] = assay: Growth inhibition of human MV4-11 cells after 72 hrs by CellTiter-Glo assay; type: functional, cell-based; settings: MV4-11, 72 h
How it was run: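 MV4-11 cells grown in IMDM with 10% FBS, 2% L-glutamine and 1% pen/strep at 37 °C, 5% CO2. Seeded at 10000 cells/well and exposed to compound at various concentrations for 72 h. Viability read by CellTiter-Glo luminescence.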

MV4-11 [3] = assay: Growth inhibition of human MV4-11 cells at 1 uM after 72 hrs by CellTiter-Glo assay relative to control; type: functional; settings: MV4-11, 72 h, read-out: GI
[4] = target: CDK2/Cyclin A1 (Homo sapiens) (UniProt P24941+P78396); assay: Inhibition of human CDK2/Cyclin A1 assessed as residual activity at 0.123 uM using histone H1 as substrate preincubated for 20 mins followed by [gamma-33P]-ATP addition measure after 120 mins by filter binding method relative to control; type: protein-complex assay
[5] = target: Receptor-type tyrosine-protein kinase FLT3 (Homo sapiens) (UniProt P36888); assay: Inhibition of human FLT3 assessed as residual activity at 0.123 uM using EAIYAAPFAKKK as substrate preincubated for 20 mins followed by [gamma-33P]-ATP addition measure after 120 mins by filter binding method relative to control
[6] = target: Cyclin-dependent kinase 4/cyclin D1 (Homo sapiens, UniProt P11802); assay: Inhibition of human CDK4/Cyclin D1 using RB protein as substrate preincubated for 20 mins followed by [gamma-33P]-ATP addition measure after 120 mins by filter binding method; type: protein-complex assay
How it was run: (§2)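 Compound preincubated with kinase 20 min at room temperature. Reaction started with 10 μM [γ-33P]ATP and run 120 min at 25°C. Filter-binding read-out, curve-fitted IC50; mean ± SD of three independent experiments.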

CDK6/cyclin D1 = CDK6/cyclin D1 (Homo sapiens, UniProt Q00534); assay: Inhibition of human CDK6/Cyclin D1 using RB protein as substrate preincubated for 20 mins followed by [gamma-33P]-ATP addition measure after 120 mins by filter binding method; type: protein-complex assay; how it was run: as §2
[7] = Lipophilicity, log P of the compound; type: physicochemical; settings: octanol/water
RS4-11 = assay: Growth inhibition of human RS4:11 cells after 72 hrs by CellTiter-Glo assay; type: functional; settings: RS4-11, 72 h
MCF7 = assay: Growth inhibition of human MCF7 cells after 72 hrs by CellTiter-Glo assay; type: functional; settings: MCF7, 72 h
HCT-116 = assay: Growth inhibition of human HCT116 cells after 72 hrs by CellTiter-Glo assay; type: functional; settings: HCT-116, 72 h
NCI-H82 = assay: Growth inhibition of human NCI-H82 cells after 72 hrs by CellTiter-Glo assay; type: functional; settings: NCI-H82, 72 h
[8] = Terminal half life in human liver microsomes by LC-MS/MS analysis; type: ADME, microsome; settings: read-out: beta t1/2 (converted)
How it was run: (§3)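 Metabolic stability measured by incubating compound in human, rat, mouse, dog and monkey liver microsomes. Terminal t1/2 determined.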

[9] = Intrinsic clearance in human liver microsomes by LC-MS/MS analysis; type: ADME, microsome; settings: read-out: CLH
[10] = Terminal half life in rat liver microsomes by LC-MS/MS analysis; type: ADME, microsome; settings: read-out: beta t1/2 (converted); how it was run: as §3
[11] = Intrinsic clearance in rat liver microsomes by LC-MS/MS analysis; type: ADME, microsome; settings: read-out: CLH
[12] = Terminal half life in mouse liver microsomes by LC-MS/MS analysis; type: ADME, microsome; settings: read-out: beta t1/2 (converted); how it was run: as §3
[13] = Intrinsic clearance in mouse liver microsomes by LC-MS/MS analysis; type: ADME, microsome; settings: read-out: CLH
[14] = Terminal half life in dog liver microsomes by LC-MS/MS analysis; type: ADME, Canis lupus familiaris, microsome; settings: read-out: beta t1/2 (converted); how it was run: as §3
[15] = Intrinsic clearance in dog liver microsomes by LC-MS/MS analysis; type: ADME, Canis lupus familiaris, microsome; settings: read-out: CLH
[16] = Terminal half life in cynomolgus monkey liver microsomes by LC-MS/MS analysis; type: ADME, Macaca fascicularis, microsome; settings: read-out: beta t1/2 (converted); how it was run: as §3
[17] = Intrinsic clearance in cynomolgus monkey liver microsomes by LC-MS/MS analysis; type: ADME, Macaca fascicularis, microsome; settings: read-out: CLH
MGC-803 = assay: Growth inhibition of human MGC803 cells after 72 hrs by CellTiter-Glo assay; type: functional; settings: MGC-803, 72 h

Chain of Cyclin-dependent kinase 4/cyclin D1 (P11802 whole entry): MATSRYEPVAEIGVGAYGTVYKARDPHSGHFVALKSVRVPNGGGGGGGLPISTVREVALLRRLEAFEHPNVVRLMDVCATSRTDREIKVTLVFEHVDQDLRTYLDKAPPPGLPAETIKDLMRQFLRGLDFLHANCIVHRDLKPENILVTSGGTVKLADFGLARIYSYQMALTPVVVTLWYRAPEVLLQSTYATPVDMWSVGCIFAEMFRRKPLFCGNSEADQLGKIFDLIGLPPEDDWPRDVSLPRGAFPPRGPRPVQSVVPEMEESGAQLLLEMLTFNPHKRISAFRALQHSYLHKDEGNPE
Chain of Cyclin-dependent kinase 4/cyclin D1 (P24385 whole entry, further chain): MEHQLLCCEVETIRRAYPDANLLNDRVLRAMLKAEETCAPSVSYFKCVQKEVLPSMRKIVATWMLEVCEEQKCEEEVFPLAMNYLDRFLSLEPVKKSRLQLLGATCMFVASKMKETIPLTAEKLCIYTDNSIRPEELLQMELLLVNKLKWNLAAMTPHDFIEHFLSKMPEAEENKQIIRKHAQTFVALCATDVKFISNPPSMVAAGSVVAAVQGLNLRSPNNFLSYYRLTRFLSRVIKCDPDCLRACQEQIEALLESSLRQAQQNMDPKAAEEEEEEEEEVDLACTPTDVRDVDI
Chain of CDK6/cyclin D1 (P24385 whole entry): as the sequence (P24385 whole entry, further chain) above
Chain of CDK6/cyclin D1 (Q00534 whole entry): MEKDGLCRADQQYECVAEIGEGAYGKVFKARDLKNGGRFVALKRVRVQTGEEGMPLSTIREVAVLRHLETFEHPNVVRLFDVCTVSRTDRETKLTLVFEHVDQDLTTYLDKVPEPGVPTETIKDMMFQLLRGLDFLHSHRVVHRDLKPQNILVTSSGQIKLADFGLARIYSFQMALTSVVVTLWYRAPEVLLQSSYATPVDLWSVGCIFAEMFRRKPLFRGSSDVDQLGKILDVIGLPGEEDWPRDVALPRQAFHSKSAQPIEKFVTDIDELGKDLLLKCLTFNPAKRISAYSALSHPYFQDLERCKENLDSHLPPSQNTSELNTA

Structure (SMILES) | IC50 (CDK2/Cyclin A1) [nM] | IC50 [1] [nM] | IC50 (MV4-11 [2]) [nM] | inhibition of growth at 1 µM (MV4-11 [3]) [%] | further results
CCc1cc2c(Nc3c[nH]nc3C(=O)Nc3ccc(CN4CCOCC4)cc3)ncnc2s1 | 3.3 | 1.56 | 34 |  | 
CCN(CC)Cc1ccc(NC(=O)c2n[nH]cc2Nc2ncnc3[nH]ccc23)cc1 | 13.6 | 0.13 |  |  | 
O=C(Nc1ccc(CN2CCOCC2)cc1)c1n[nH]cc1Nc1ccnc2ccc(Br)cc12 | 24.1 | 16.9 |  | 93.7 | 
O=C(Nc1c[nH]nc1C(=O)Nc1ccc(CN2CCOCC2)cc1)c1ccccc1 | 318 | 42.6 | 450 |  | 
O=C(Nc1ccc(CN2CCOCC2)cc1)c1n[nH]cc1Nc1nc(Cl)nc2ccccc12 | 58.6 | 0.958 |  | 91.1 | 
Cc1cc2c(Nc3c[nH]nc3C(=O)Nc3ccc(CN4CCN(C)CC4)cc3)ncnc2s1 |  | 0.384 |  |  | 
CN1CCN(Cc2ccc(NC(=O)c3n[nH]cc3Nc3nccc4ccccc34)cc2)CC1 |  |  |  |  | Activity [4]: 60.5%; Activity [5]: 24.5%
Cc1sc2ncnc(Nc3c[nH]nc3C(=O)Nc3ccc(CN4CCOCC4)cc3)c2c1C | 7.34 | 3.52 | 30 |  | 
COc1ccc2c(Nc3c[nH]nc3C(=O)Nc3ccc(CN4CCOCC4)cc3)ccnc2c1 |  | 97.4 |  | 22.2 | Activity [4]: 75%
CN1CCN(Cc2ccc(NC(=O)c3n[nH]cc3Nc3ncnc4occc34)cc2)CC1 | 16.5 | 2.56 to 2.65 |  | 94.7 | IC50 [6]: 5.67 nM; IC50 (CDK6/cyclin D1): 5.09 nM
CN1CCN(Cc2ccc(NC(=O)c3n[nH]cc3Nc3ncnc4ccsc34)cc2)CC1 | 9.32 | 0.47 | 23 |  | IC50 [6]: 3.1 nM; IC50 (CDK6/cyclin D1): 4.11 nM
O=C(Nc1ccc(CN2CCOCC2)cc1)c1n[nH]cc1Nc1ncnc2[nH]ccc12 | 7.25 | 2.06 | 21 |  | 
O=C(Nc1ccc(CN2CCNCC2)cc1)c1n[nH]cc1Nc1ncnc2[nH]ccc12 | 4.49 | 1.03 | 53 |  | logP [7]: 1.22
Cc1sc2ncnc(Nc3c[nH]nc3C(=O)Nc3ccc(CN4CCN(C)CC4)cc3)c2c1C | 1.9 | 0.576 |  |  | 
O=C(Nc1ccc(CN2CCOCC2)cc1)c1n[nH]cc1Nc1ncnc2ccccc12 | 5.3 | 0.588 | 23 |  | 
O=C(Nc1ccc(CN2CCOCC2)cc1)c1n[nH]cc1Nc1cc(C(F)(F)F)nc2ccccc12 |  |  |  | 4.7 | Activity [4]: 99.7%; Activity [5]: 83.2%
Cc1csc2ncnc(Nc3c[nH]nc3C(=O)Nc3ccc(CN4CCOCC4)cc3)c12 | 1.08 | 1.37 | 11 |  | 
O=C(Nc1ccc(CNC2CC2)cc1)c1n[nH]cc1Nc1ncnc2sccc12 | 2.05 | 1.05 |  |  | 

Structure (SMILES) | IC50 (CDK2/Cyclin A1) [nM] | IC50 [1] [nM] | IC50 (MV4-11 [2]) [nM] | inhibition of growth at 1 µM (MV4-11 [3]) [%] | further results
CN1CCN(Cc2ccc(NC(=O)c3n[nH]cc3Nc3ccnc4ccc(Br)cc34)cc2)CC1 | 5.74 | 4.84 |  | 97.2 | 
O=C(Nc1ccc(CN2CCOCC2)cc1)c1n[nH]cc1Nc1ncnc2sccc12 | 3.36 | 0.623 |  | 98.5 | IC50 [6]: 2.4 nM; IC50 (CDK6/cyclin D1): 3.88 nM; GI50 (RS4-11): 170 nM; GI50 (MCF7): 610 nM; GI50 (HCT-116): 580 nM; GI50 (NCI-H82): 290 nM; half-life [8]: 8.28 min; CLint scaled [9]: 165 mL/min/kg; half-life [10]: 7.08 min; CLint scaled [11]: 352 mL/min/kg; half-life [12]: 7.2 min; CLint scaled [13]: 765 mL/min/kg; half-life [14]: 1.5 min; CLint scaled [15]: 1330 mL/min/kg; half-life [16]: 10.9 min; CLint scaled [17]: 171 mL/min/kg; GI50 (MGC-803): 210 nM
CCN(CC)Cc1ccc(NC(=O)c2n[nH]cc2Nc2ncnc3sccc23)cc1 | 1.59 | 5.36 |  |  | 
CN1CCN(Cc2ccc(NC(=O)c3n[nH]cc3Nc3ccnc4ccccc34)cc2)CC1 |  |  |  | 98.8 | Activity [4]: 26.5%; Activity [5]: 27.7%
COc1ccc2nccc(Nc3c[nH]nc3C(=O)Nc3ccc(CN4CCN(C)CC4)cc3)c2c1 |  |  |  | 64.4 | Activity [4]: 32.5%; Activity [5]: 10.4%
Cc1csc2ncnc(Nc3c[nH]nc3C(=O)Nc3ccc(CN4CCN(C)CC4)cc3)c12 | 4.49 | 0.167 |  |  | 
O=C(Nc1ccc(CN2CCOCC2)cc1)c1n[nH]cc1Nc1ccnc2ccccc12 |  |  |  | 42 | Activity [4]: 57.7%; Activity [5]: 40.8%
CN1CCCN(Cc2ccc(NC(=O)c3n[nH]cc3Nc3ncnc4sccc34)cc2)CC1 | 3.03 | 0.32 |  |  | 
CN1CCN(Cc2ccc(NC(=O)c3n[nH]cc3Nc3ncnc4ccccc34)cc2)CC1 | 8.27 | 3.17 |  |  | 
O=C(Nc1ccc(CN2CCOCC2)cc1)c1n[nH]cc1Nc1nccc2ccccc12 | 287 | 42.4 |  | 50.4 | 
CCc1cc2c(Nc3c[nH]nc3C(=O)Nc3ccc(CN4CCN(C)CC4)cc3)ncnc2s1 | 1.87 | 0.101 |  |  | 
COc1ccc2c(Nc3c[nH]nc3C(=O)Nc3ccc(CN4CCN(C)CC4)cc3)ccnc2c1 | 697 | 197 |  | 22.6 | 
COc1ccc2ncnc(Nc3c[nH]nc3C(=O)Nc3ccc(CN4CCOCC4)cc3)c2c1 | 29.8 | 3.78 |  | 53.1 | 
CC(C)c1cc2c(Nc3c[nH]nc3C(=O)Nc3ccc(CN4CCN(C)CC4)cc3)ncnc2s1 | 3.89 | 2.31 |  |  | 
CC(C)c1cc2c(Nc3c[nH]nc3C(=O)Nc3ccc(CN4CCOCC4)cc3)ncnc2s1 | 9.85 | 7.63 | 15 |  | 
O=C(Nc1ccc(CN2CCOCC2)cc1)c1n[nH]cc1Nc1ncnc2ccsc12 | 11.6 | 6.15 | 35 |  | 
O=C(Nc1ccc(CN2CCNCC2)cc1)c1n[nH]cc1Nc1ncnc2sccc12 | 2.08 | 0.34 | 19 |  | logP [7]: 2.65
